Assay results published in the array DNA melting data of Ke et al. (doi:10.1101/2024.01.08.574731).

Columns and labels:
[1] = folding enthalpy; higher = less favourable; fluorescence melt of hairpins on a sequencing array, two-state fit; settings: sodium 0.088 M
Method in brief: (§1)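 Melting temperature and folding enthalpy were derived from bootstrapped two-state fits. The fitted temperatures were raised by 9.35 °C to agree with UV melts, and four replicates were combined by inverse variance. The underlying data were Cy3 fluorescence images of library hairpins, with annealed Cy3 and quencher oligos, on a sequenced MiSeq flow cell in 50 mM Na-HEPES pH 8.0, 25 mM NaCl, taken in 2.5 °C steps up to 60 °C, normalised to pre-quench Cy3 and to control constructs.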

[2] = melting temperature; fluorescence melt of hairpins on a sequencing array, two-state fit, raised by 9.35 °C to match UV melts; settings: sodium 0.088 M
Method in brief: as §1

Row | Sequence | folding enthalpy [1] | Tm [2]
1 | GATCTGGGTGCAGATC ((((((....)))))) | -47.2 kcal/mol | 52.5 °C
2 | GATCTGGTACAGATC ((((((...)))))) | -41.3 kcal/mol | 60.8 °C
3 | GATCTGGTACCAGATC ((((((....)))))) | -37.8 kcal/mol | 56 °C
4 | GATCTGGTCTCAGATC ((((((....)))))) | -43 kcal/mol | 53 °C
5 | GATCTGGTGACAGATC ((((((....)))))) | -40.8 kcal/mol | 56.4 °C
6 | GATCTGGTTGCAGATC ((((((....)))))) | -42.9 kcal/mol | 51.1 °C
7 | GATCTGTAGCCAGATC ((((((....)))))) | -34.1 kcal/mol | 48.6 °C
8 | GATCTGTATCAGATC ((((((...)))))) | -34.4 kcal/mol | 48.2 °C
9 | GATCTGTATGCAGATC ((((((....)))))) | -38.8 kcal/mol | 54.9 °C
10 | GATCTGTCCACAGATC ((((((....)))))) | -40.8 kcal/mol | 55.6 °C
11 | GATCTGTCCCAGATC ((((((...)))))) | -33.6 kcal/mol | 49.5 °C
12 | GATCTGTCTGCAGATC ((((((....)))))) | -42.1 kcal/mol | 52.9 °C
13 | GATCTGTGCTCAGATC ((((((....)))))) | -39 kcal/mol | 50.6 °C
14 | GATCTGTGGCAGATC ((((((...)))))) | -30.3 kcal/mol | 49.1 °C
15 | GATCTGTGGGCAGATC ((((((....)))))) | -49.7 kcal/mol | 54.3 °C
16 | GATCTGTGTGCAGATC ((((((....)))))) | -46.9 kcal/mol | 56.4 °C
17 | GATCTGTTGACAGATC ((((((....)))))) | -43.8 kcal/mol | 53.1 °C
18 | GATCTGTTTGCAGATC ((((((....)))))) | -40.6 kcal/mol | 54.8 °C
19 | GATCTTAAAAAGATC ((((((...)))))) | -27.5 kcal/mol | 42.7 °C
20 | GATCTTAACCAAGATC ((((((....)))))) | -33.7 kcal/mol | 42.9 °C
21 | GATCTTAATAAGATC ((((((...)))))) | -24.4 kcal/mol | 39.8 °C
22 | GATCTTACACAAGATC ((((((....)))))) | -28.2 kcal/mol | 42.7 °C
23 | GATCTTACCAAGATC ((((((...)))))) | -33 kcal/mol | 45.6 °C
24 | GATCTTACGAAAGATC ((((((....)))))) | -26.4 kcal/mol | 39.4 °C

Row | Sequence | folding enthalpy [1] | Tm [2]
25 | GATCTTACGGAAGATC ((((((....)))))) | -29.2 kcal/mol | 44.1 °C
26 | GATCTTACTAAGATC ((((((...)))))) | -34.4 kcal/mol | 42.6 °C
27 | GATCTTAGATAAGATC ((((((....)))))) | -42.7 kcal/mol | 41.8 °C
28 | GATCTTAGCCAAGATC ((((((....)))))) | -32.2 kcal/mol | 43.1 °C
29 | GATCTTAGGTAAGATC ((((((....)))))) | -30.1 kcal/mol | 42.6 °C
30 | GATCTTAGTGAAGATC ((((((....)))))) | -27.1 kcal/mol | 43.1 °C
31 | GATCTTATGCAAGATC ((((((....)))))) | -36.5 kcal/mol | 43 °C
32 | GATCTTATGGAAGATC ((((((....)))))) | -29.2 kcal/mol | 40.5 °C
33 | GATCTTATTTAAGATC ((((((....)))))) | -38.8 kcal/mol | 46.4 °C
34 | GATCTTCAACAAGATC ((((((....)))))) | -25.1 kcal/mol | 38.3 °C
35 | GATCTTCACAAAGATC ((((((....)))))) | -28.9 kcal/mol | 44.9 °C
36 | GATCTTCAGGAAGATC ((((((....)))))) | -29 kcal/mol | 46.8 °C
37 | GATCTTCCAAAGATC ((((((...)))))) | -27.4 kcal/mol | 43.2 °C
38 | GATCTTCCCAAAGATC ((((((....)))))) | -32.6 kcal/mol | 45.5 °C
39 | GATCTTCCCAAGATC ((((((...)))))) | -37.6 kcal/mol | 45.8 °C
40 | GATCTTCCCCAAGATC ((((((....)))))) | -35.2 kcal/mol | 41.6 °C
41 | GATCTTCCGAAGATC ((((((...)))))) | -31.9 kcal/mol | 43 °C
42 | GATCTTCCTAAGATC ((((((...)))))) | -31.6 kcal/mol | 45.7 °C
43 | GATCTTCGCTAAGATC ((((((....)))))) | -34.2 kcal/mol | 43 °C
44 | GATCTTCTAAAAGATC ((((((....)))))) | -30.2 kcal/mol | 42 °C
45 | GATCTTCTGGAAGATC ((((((....)))))) | -46.2 kcal/mol | 49.7 °C
46 | GATCTTCTTAAGATC ((((((...)))))) | -30.1 kcal/mol | 44.3 °C
47 | GATCTTGACGAAGATC ((((((....)))))) | -26.5 kcal/mol | 46.1 °C
48 | GATCTTGAGAAGATC ((((((...)))))) | -19.9 kcal/mol | 39.6 °C

Row | Sequence | folding enthalpy [1] | Tm [2]
49 | GATCTTGATAAAGATC ((((((....)))))) | -40.9 kcal/mol | 52.1 °C
50 | GATCTTGCGAAAGATC ((((((....)))))) | -46.2 kcal/mol | 50.6 °C
51 | GATCTTGCTCAAGATC ((((((....)))))) | -39.4 kcal/mol | 48.3 °C
52 | GATCTTGCTGAAGATC ((((((....)))))) | -31.4 kcal/mol | 43.2 °C
53 | GATCTTGGAAAAGATC ((((((....)))))) | -33 kcal/mol | 49 °C
54 | GATCTTGGAAACAGGATC ((((.((....)).)))) | -28.6 kcal/mol | 39.1 °C
55 | GATCTTGGCCAAGATC ((((((....)))))) | -57.1 kcal/mol | 54.8 °C
56 | GATCTTGGGAAAGATC ((((((....)))))) | -33.3 kcal/mol | 49.1 °C
57 | GATCTTGGGGAAGATC ((((((....)))))) | -29.1 kcal/mol | 40.8 °C
58 | GATCTTGGTAAGATC ((((((...)))))) | -29 kcal/mol | 43.2 °C
59 | GATCTTGGTCAAGATC ((((((....)))))) | -36.8 kcal/mol | 48.9 °C
60 | GATCTTGGTTAAGATC ((((((....)))))) | -30.5 kcal/mol | 43.7 °C
61 | GATCTTGTACAAGATC ((((((....)))))) | -43.2 kcal/mol | 51.7 °C
62 | GATCTTGTATAAGATC ((((((....)))))) | -37.7 kcal/mol | 50.5 °C
63 | GATCTTGTGAAGATC ((((((...)))))) | -28.9 kcal/mol | 42.4 °C
64 | GATCTTGTTCAAGATC ((((((....)))))) | -43.4 kcal/mol | 49.1 °C
65 | GATCTTGTTGAAGATC ((((((....)))))) | -27.2 kcal/mol | 45 °C
66 | GATCTTTAAAAGATC ((((((...)))))) | -23 kcal/mol | 39.9 °C
67 | GATCTTTACAAAGATC ((((((....)))))) | -33.8 kcal/mol | 46.5 °C
68 | GATCTTTACGAAGATC ((((((....)))))) | -32.2 kcal/mol | 45.3 °C
69 | GATCTTTACTAAGATC ((((((....)))))) | -38 kcal/mol | 45 °C
70 | GATCTTTAGAAAGATC ((((((....)))))) | -31.1 kcal/mol | 40.6 °C
71 | GATCTTTAGCAAGATC ((((((....)))))) | -28.2 kcal/mol | 37.1 °C
72 | GATCTTTAGGAAGATC ((((((....)))))) | -28.5 kcal/mol | 42.6 °C

Row | Sequence | folding enthalpy [1] | Tm [2]
73 | GATCTTTAGTAAGATC ((((((....)))))) | -29.9 kcal/mol | 40 °C
74 | GATCTTTATTAAGATC ((((((....)))))) | -34.2 kcal/mol | 43.5 °C
75 | GATCTTTCAAAGATC ((((((...)))))) | -28.5 kcal/mol | 44.5 °C
76 | GATCTTTCATAAGATC ((((((....)))))) | -31.4 kcal/mol | 44.8 °C
77 | GATCTTTCTAAGATC ((((((...)))))) | -34.2 kcal/mol | 45.2 °C
78 | GATCTTTCTTAAGATC ((((((....)))))) | -37.3 kcal/mol | 44.9 °C
79 | GATCTTTGAAAGATC ((((((...)))))) | -25.8 kcal/mol | 38.1 °C
80 | GATCTTTGGAAGATC ((((((...)))))) | -26.6 kcal/mol | 41.2 °C
81 | GATCTTTGGTAAGATC ((((((....)))))) | -30.8 kcal/mol | 42.5 °C
82 | GATCTTTTATAAGATC ((((((....)))))) | -34.5 kcal/mol | 44.1 °C
83 | GATCTTTTCAAGATC ((((((...)))))) | -36.3 kcal/mol | 47.7 °C
84 | GATCTTTTCCAAGATC ((((((....)))))) | -36.2 kcal/mol | 42.9 °C
85 | GATCTTTTCGAAGATC ((((((....)))))) | -33.5 kcal/mol | 46.4 °C
86 | GATCTTTTTTAAGATC ((((((....)))))) | -35.2 kcal/mol | 45.2 °C
87 | GATGAACGAAAGTTGATC (((.(((....))).))) | -22.7 kcal/mol | 38.1 °C
88 | GATGAACGAAAGTTTATC (((.(((....))).))) | -29.3 kcal/mol | 44.6 °C
89 | GATGAAGCGAAAGCTATC (((..(((....)))))) | -10.4 kcal/mol | 28.4 °C
90 | GATGAAGGAAACTTCACC (.(((((....))))).) | -13.2 kcal/mol | 32.2 °C
91 | GATGACCGAAAGGTTATC (((.(((....))).))) | -36.2 kcal/mol | 51 °C
92 | GATGACGAAAGTCAAATC ((((((....)))..))) | -11.8 kcal/mol | 34.6 °C
93 | GATGACGAAAGTCATATC ((((((....)))..))) | -14 kcal/mol | 50 °C
94 | GATGACGAAAGTCCTATC ((((((....)))..))) | -9.62 kcal/mol | 24 °C
95 | GATGACGAAAGTCGGATC ((((((....)))..))) | -13.4 kcal/mol | 34.3 °C
96 | GATGACGAAAGTCTAATC ((((((....)))..))) | -12 kcal/mol | 29.9 °C
